What was measured:
Rattus norvegicus [1] = experiment: Hypotensive response (diastolic blood pressure) was determined at 30 minutes for a dose 10 mg/kg administered and 1 mL of corn oil in rat; assay type: functional, Artery
Procedure, shortened: (§1)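 Male Sprague–Dawley rats (250-350 g), femoral artery cannulated under sodium pentobarbital (35 mg/kg ip), restrained supine. Heparin–saline injected into the cannula before recording. Single oral gavage dose in corn oil. Systolic and diastolic pressure taken 30 min after dosing, given as mean (±SE) percent decrease from base line, base line being pressure of animals given 1 mL corn oil.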

Rattus norvegicus [2] = experiment: Hypotensive response (systolic blood pressure) was determined at 30 minutes for a dose of 10 mg/kg administered and 1 mL of corn oil in rat; assay type: functional, Artery; procedure, shortened: as §1
Rattus norvegicus [3] = experiment: Hypotensive response for decrease in blood pressure was determined for a dose 3 mg/kg of in rat; assay type: functional
Procedure, shortened: (§2)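 Male Sprague–Dawley rats (250-350 g), femoral artery cannulated under sodium pentobarbital (35 mg/kg ip); pressure recorded by transducer after recovery from anesthesia. Oral gavage in under 1 mL corn oil, doses 1-90 mg/kg; vehicle controls got 1 mL corn oil. Recorded continuously for 30 min, then at intervals. Result is mean (±SE) percent decrease in […] from post-anesthesia base line over the first hour.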

Rattus norvegicus [4] = experiment: Hypotensive response for decrease in blood pressure was determined for a dose 10 mg/kg of in rat; assay type: functional; procedure, shortened: as §2
Rattus norvegicus [5] = experiment: Hypotensive response for decrease in blood pressure was determined for a dose 45 mg/kg of in rat; assay type: functional; procedure, shortened: as §2
Rattus norvegicus [6] = experiment: Hypotensive response for decrease in blood pressure was determined for a dose 25 mg/kg of in rat; assay type: functional; procedure, shortened: as §2
Rattus norvegicus [7] = experiment: Hypotensive response for decrease in blood pressure was determined for a dose 90 mg/kg of in rat; assay type: functional; procedure, shortened: as §2
Rattus norvegicus [8] = experiment: Hypotensive response for decrease in blood pressure was determined for a dose 1 mg/kg of in rat; assay type: functional; procedure, shortened: as §2
Rattus norvegicus [9] = experiment: Hypotensive response for decrease in blood pressure was determined for a dose 0 mg/kg + 1 mL corn oil in rat; assay type: functional; procedure, shortened: as §2
Rattus norvegicus [10] = experiment: Hypotensive response for decrease in blood pressure was determined for a dose 15 mg/kg of in rat; assay type: functional; procedure, shortened: as §2

[O-]c1n[n+](-c2ccc(Cl)cc2)no1
Decrease in blood pressure (Rattus norvegicus [1]): 47.9% | Decrease in blood pressure (Rattus norvegicus [2]): 47%

[O-]c1n[n+](-c2ccc(Cl)c(Cl)c2)no1
Decrease in blood pressure (Rattus norvegicus [1]): 30.9% | Decrease in blood pressure (Rattus norvegicus [2]): 31.7%

[O-]c1n[n+](-c2c(Cl)cccc2Cl)no1
Decrease in blood pressure (Rattus norvegicus [1]): 8.3% | Decrease in blood pressure (Rattus norvegicus [2]): 11.5%

O=[N+]([O-])c1ccc(-[n+]2noc([O-])n2)cc1
Decrease in blood pressure (Rattus norvegicus [1]): 23.8% | Decrease in blood pressure (Rattus norvegicus [2]): 24.8%

[O-]c1n[n+](-c2ccccc2)no1
Decrease in blood pressure (Rattus norvegicus [1]): 52.3% | Decrease in blood pressure (Rattus norvegicus [2]): 51.7%

COc1ccc(-[n+]2noc([O-])n2)cc1
Decrease in blood pressure (Rattus norvegicus [1]): 20% | Decrease in blood pressure (Rattus norvegicus [2]): 22.2%

Cc1ccc(-[n+]2noc([O-])n2)cc1
Decrease in blood pressure (Rattus norvegicus [3]): 23.5% | Decrease in blood pressure (Rattus norvegicus [4]): 28% | Decrease in blood pressure (Rattus norvegicus [1]): 27.5% | Decrease in blood pressure (Rattus norvegicus [5]): 53% | Decrease in blood pressure (Rattus norvegicus [6]): 48.1% | Decrease in blood pressure (Rattus norvegicus [2]): 28.5% | Decrease in blood pressure (Rattus norvegicus [7]): 75.3% | Decrease in blood pressure (Rattus norvegicus [8]): 13.9% | Decrease in blood pressure (Rattus norvegicus [9]): 0% | Decrease in blood pressure (Rattus norvegicus [10]): 37.6%
